Consider 31 compounds from ChEMBL document CHEMBL2146396, “Design, synthesis and evaluation of novel metalloproteinase inhibitors based on L-tyrosine scaffold” (Bioorg Med Chem, 2012).

The target in experiment [1] is 72 kDa type IV collagenase (Homo sapiens, UniProt P08253). The experiment is described as follows: Inhibition of MMP2 using BML-P125-9090 as substrate after 30 mins by microplate reader analysis. The method, boiled down:
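Colorimetric kit assay. Enzyme and inhibitor were preincubated 30 min at 37 °C in assay buffer equilibrated to 37 °C. Substrate was then added to start the reaction. A412 was read continuously at 1 min intervals for 10 min. IC50 was derived from the readings.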

The target in experiment [2] is T1, Histone deacetylase 8 (Homo sapiens, UniProt Q9BY41).
T1 sequence (Q9BY41 whole entry): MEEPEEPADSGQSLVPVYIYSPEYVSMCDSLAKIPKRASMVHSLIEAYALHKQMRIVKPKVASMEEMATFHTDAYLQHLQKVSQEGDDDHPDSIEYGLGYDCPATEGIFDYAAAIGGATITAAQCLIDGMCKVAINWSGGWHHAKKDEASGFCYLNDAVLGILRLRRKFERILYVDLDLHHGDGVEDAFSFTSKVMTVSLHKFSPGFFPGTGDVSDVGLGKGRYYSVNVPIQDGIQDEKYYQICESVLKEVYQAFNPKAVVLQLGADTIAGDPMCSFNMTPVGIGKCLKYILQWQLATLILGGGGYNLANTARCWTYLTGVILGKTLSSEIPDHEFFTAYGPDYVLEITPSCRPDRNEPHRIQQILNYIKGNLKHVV
As to the kind of experiment: Inhibition of HDAC8 after 45 mins by microplate fluorometric analysis.

Chain of 72 kDa type IV collagenase (P08253 whole entry): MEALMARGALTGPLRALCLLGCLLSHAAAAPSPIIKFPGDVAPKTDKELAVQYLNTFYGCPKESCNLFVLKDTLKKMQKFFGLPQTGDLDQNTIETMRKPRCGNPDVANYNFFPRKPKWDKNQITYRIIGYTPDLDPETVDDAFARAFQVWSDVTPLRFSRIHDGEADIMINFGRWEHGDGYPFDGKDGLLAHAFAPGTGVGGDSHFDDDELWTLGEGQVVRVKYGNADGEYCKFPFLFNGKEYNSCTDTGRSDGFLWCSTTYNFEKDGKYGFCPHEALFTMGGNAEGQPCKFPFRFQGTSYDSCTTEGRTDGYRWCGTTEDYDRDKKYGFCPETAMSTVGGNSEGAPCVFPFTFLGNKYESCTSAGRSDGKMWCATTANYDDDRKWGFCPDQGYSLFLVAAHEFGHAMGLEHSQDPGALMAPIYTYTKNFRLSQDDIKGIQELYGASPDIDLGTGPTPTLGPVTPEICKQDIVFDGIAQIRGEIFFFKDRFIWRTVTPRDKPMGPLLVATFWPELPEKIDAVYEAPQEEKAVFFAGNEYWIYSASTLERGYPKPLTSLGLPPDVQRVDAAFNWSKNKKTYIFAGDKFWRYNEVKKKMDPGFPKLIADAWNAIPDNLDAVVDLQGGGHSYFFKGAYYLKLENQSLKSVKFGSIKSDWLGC

Usually IC50 stands for the concentration that gives 50% inhibition. Consider `COC(=O)[C@H](Cc1ccc(OCCc2ccccc2)cc1)NC(=O)c1ccc(C)cc1`, for which the half-inhibitory concentration (IC50) in experiment [1] was 85.5 µM; in experiment [2] it was over 1000 µM.
With `CS(=O)(=O)N[C@@H](Cc1ccc(OCc2ccccc2)cc1)C(=O)O`, the IC50 in experiment [1] amounted to 1.4 µM; in experiment [2], 47.2 µM.
As for `CC(=O)N[C@@H](Cc1ccc(OCCc2ccccc2)cc1)C(=O)O`, the figures for the IC50 in experiment [1] and in experiment [2] were 0.75 µM and 121 µM, respectively.
The like results for `CS(=O)(=O)N[C@@H](Cc1ccc(OCc2ccccc2)cc1)C(=O)NO` were, in that order, 0.067 µM and 3.6 µM.
Regarding `O=C(N[C@@H](Cc1ccc(OCc2ccccc2)cc1)C(=O)O)c1ccccc1`, the IC50 in experiment [1] was determined as 9.8 µM; in experiment [2], 111 µM.
With `CS(=O)(=O)N[C@@H](Cc1ccc(OCCc2ccccc2)cc1)C(=O)O`, the results for the IC50 in experiment [1] and in experiment [2] were 0.12 µM and 102 µM, respectively.
Turning to `O=C(N[C@@H](Cc1ccc(OCCc2ccccc2)cc1)C(=O)NO)c1ccccc1`, the IC50 in experiment [1] is 0.9 µM; in experiment [2], 27.8 µM.
The compound `COc1ccc(S(=O)(=O)N(CC(=O)NO)CC(C)C)cc1` gave an IC50 in experiment [1] of 0.014 µM.
For `COC(=O)[C@H](Cc1ccc(OCCc2ccccc2)cc1)NC(C)=O`, the values for the IC50 in experiment [1] and in experiment [2] were 12.5 µM and 825 µM, respectively.
`O=C(N[C@@H](Cc1ccc(OCc2ccccc2)cc1)C(=O)NO)c1ccccc1`: the IC50 was found to be 1.7 µM in experiment [1] and 9.3 µM in experiment [2].
The like results for `Cc1ccc(C(=O)N[C@@H](Cc2ccc(OCc3ccccc3)cc2)C(=O)O)cc1` were, in that order, 8.1 µM and over 1000 µM.
For `CC(=O)N[C@@H](Cc1ccc(OCCc2ccccc2)cc1)C(=O)NO`, the results for the IC50 in experiment [1] and in experiment [2] were 0.013 µM and 14.4 µM, respectively.
The like results for `COC(=O)[C@H](Cc1ccc(OCc2ccccc2)cc1)NC(C)=O` were, in that order, 27.6 µM and 872 µM.
The like results for `COC(=O)[C@H](Cc1ccc(OCc2ccccc2)cc1)NS(C)(=O)=O` were, in that order, 17.8 µM and 754 µM.
Turning to `COC(=O)[C@H](Cc1ccc(OCc2ccccc2)cc1)NC(=O)c1ccc(C)cc1`, the figures for the IC50 in experiment [1] and in experiment [2] were 83.7 µM and over 1000 µM, respectively.
Turning to `CC(=O)N[C@@H](Cc1ccc(OCc2ccccc2)cc1)C(=O)O`, the IC50 in experiment [1] was 3 µM; in experiment [2], 36.9 µM.
The like results for `COC(=O)[C@H](Cc1ccc(OCc2ccccc2)cc1)NC(=O)c1ccccc1` were, in that order, 67.5 µM and over 1000 µM.
The like results for `COC(=O)[C@H](Cc1ccc(OCc2ccccc2)cc1)NS(=O)(=O)c1ccc(C)cc1` were, in that order, 10.7 µM and over 1000 µM.
The like results for `COC(=O)[C@H](Cc1ccc(OCCc2ccccc2)cc1)NS(=O)(=O)c1ccc(C)cc1` were, in that order, 6.3 µM and 962 µM.
In the case of `Cc1ccc(S(=O)(=O)N[C@@H](Cc2ccc(OCc3ccccc3)cc2)C(=O)NO)cc1`, the IC50 came to 0.025 µM in experiment [1] and 42.4 µM in experiment [2].
Consider `O=C(N[C@@H](Cc1ccc(OCCc2ccccc2)cc1)C(=O)O)c1ccccc1`, for which the IC50 turned out to be 7.6 µM in experiment [1] and 253 µM in experiment [2].
As to `Cc1ccc(C(=O)N[C@@H](Cc2ccc(OCCc3ccccc3)cc2)C(=O)O)cc1`, the IC50 in experiment [1] was 4.5 µM; in experiment [2] it was 386 µM.
With `Cc1ccc(C(=O)N[C@@H](Cc2ccc(OCc3ccccc3)cc2)C(=O)NO)cc1`, the IC50 in experiment [1] was determined as 0.46 µM; in experiment [2] it was 30.7 µM.
The like results for `Cc1ccc(C(=O)N[C@@H](Cc2ccc(OCCc3ccccc3)cc2)C(=O)NO)cc1` were, in that order, 3.9 µM and 52.5 µM.
`CC(=O)N[C@@H](Cc1ccc(OCc2ccccc2)cc1)C(=O)NO`: the values for the IC50 in experiment [1] and in experiment [2] were 0.037 µM and 5.8 µM, respectively.
The like results for `COC(=O)[C@H](Cc1ccc(OCCc2ccccc2)cc1)NS(C)(=O)=O` were, in that order, 2.4 µM and over 1000 µM.
Take `Cc1ccc(S(=O)(=O)N[C@@H](Cc2ccc(OCc3ccccc3)cc2)C(=O)O)cc1`: the figures for the IC50 in experiment [1] and in experiment [2] were 2.5 µM and 505 µM, respectively.
Turning to `Cc1ccc(S(=O)(=O)N[C@@H](Cc2ccc(OCCc3ccccc3)cc2)C(=O)O)cc1`, the IC50 is 0.27 µM in experiment [1] and over 1000 µM in experiment [2].
On to `COC(=O)[C@H](Cc1ccc(OCCc2ccccc2)cc1)NC(=O)c1ccccc1`, for which the IC50 in experiment [1] is 74.6 µM; in experiment [2] it was over 1000 µM.
Consider `CS(=O)(=O)N[C@@H](Cc1ccc(OCCc2ccccc2)cc1)C(=O)NO`, for which the IC50 in experiment [1] amounted to 0.029 µM; in experiment [2], 9.5 µM.
In the case of `Cc1ccc(S(=O)(=O)N[C@@H](Cc2ccc(OCCc3ccccc3)cc2)C(=O)NO)cc1`, the IC50 in experiment [1] came out at 0.017 µM; in experiment [2] it was 82.5 µM.
